{"source": "paper PMC11384490", "about": "(Translational Lung Cancer Research, 2024)", "key": {"[1]": {"test_system": "orthotopic LLC pulmonary xenografts", "assay": "Orthotopic pulmonary LLC tumor imaging and boundary analysis", "type": "in vivo, C57BL/6 mice"}, "[2]": {"assay": "NIRF imaging and biodistribution in NSCLC subcutaneous tumor mouse model", "type": "in vivo, BALB/c nude mice", "settings": "mouse, in vivo, iv, 10 nmol", "in_short": "(§1)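 A549 cells in 100 µL PBS were injected subcutaneously into the left armpit of isoflurane-anaesthetised BALB/c nude mice, and tumours were sized by caliper (V=a2bπ/2). At about 100 mm3, mice (n=3) got the test compound (10 nmol) by tail vein. IVIS imaging ran from 1 h to several days, and tumour-to-background ratio was calculated. At 96 h, organs were excised, imaged, and organ-to-muscle fluorescence ratios averaged over 3 mice.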"}, "[3]": {"test_system": "A549 subcutaneous tumors", "assay": "NIRF imaging and biodistribution in NSCLC subcutaneous tumor mouse model", "type": "in vivo, BALB/c nude mice", "in_short": "as §1"}, "[4]": {"assay": "Water solubility", "type": "physicochemical", "settings": "result in words"}, "[5]": {"test_system": "4T1 lung metastatic nodules", "assay": "Imaging of experimental lung metastasis model", "type": "in vivo, Balb/c mouse", "settings": "iRGD-ZW800 10 nmol, 4 h vs ICG 100 nmol, 24 h; result in words", "in_short": "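Balb/c mice received 4T1 cells by tail vein and were observed weekly. After four weeks, the test compound (10 nmol) was given by tail vein. The chest was opened 4 h later and the lungs were imaged with an intraoperative NIRF imager. Control mice got ICG (100 nmol) and were imaged the same way after 24 h.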"}}}
{"smiles": "CC1(C)C(/C=C/C2=C(Oc3ccc(CCC(=O)N[C@H]4CSSC[C@@H](C(=O)O)NC(=O)[C@H](CC(=O)O)NC(=O)[C@@H]5CCCN5C(=O)CNC(=O)[C@H](CCCCN)NC(=O)[C@H](CC(=O)O)NC(=O)CNC(=O)[C@H](CCCNC(=N)N)NC4=O)cc3)C(=C/C=C3/N(CCC[N+](C)(C)C)c4ccc(S(=O)(=O)O)cc4C3(C)C)/CCC2)=[N+](CCC[N+](C)(C)C)c2ccc(S(=O)(=O)O)cc21", "note": "[iRGD-ZW800]", "values": [{"measurement": "ratio of tumor to lung fluorescence intensity", "setting": "[1]; 10 nmol tail vein, 24 h, FLI-10B imaging, ImageJ, standard deviation 0.18", "result": 2.2}, {"measurement": "tumor background ratios", "setting": "[1]; lung tumor imaging in C57BL/6J mice, all ratios", "result": "greater than 1.5"}, {"measurement": "tissue to tissue ratio at 96 h", "setting": "[2]", "result": 16.6}, {"measurement": "peak tumor-to-background ratio (TBRmax)", "setting": "[3]; 10 nmol per animal via tail vein, peak 96 h after injection, IVIS imaging, n=3", "result": "4.3±1.04"}, {"measurement": "Fluorescence intensity ratio Sp/M (spleen/muscle)", "setting": "[3]; ex vivo organs, 96 h after 10 nmol i.v., AVG of 3 mice, SD 0.19", "result": 0.85}, {"measurement": "Fluorescence intensity ratio In/M (intestine/muscle)", "setting": "[3]; ex vivo organs, 96 h after 10 nmol i.v., AVG of 3 mice, SD 0.58", "result": 1.43}, {"measurement": "Fluorescence intensity ratio H/M (heart/muscle)", "setting": "[3]; ex vivo organs, 96 h after 10 nmol i.v., AVG of 3 mice, SD 0.60", "result": 1.50}, {"measurement": "Fluorescence intensity ratio Ki/M (kidney/muscle)", "setting": "[3]; ex vivo organs, 96 h after 10 nmol i.v., AVG of 3 mice, SD 1.64", "result": 4.57}, {"measurement": "Fluorescence intensity ratio St/M (stomach/muscle)", "setting": "[3]; ex vivo organs, 96 h after 10 nmol i.v., AVG of 3 mice, SD 1.85", "result": 3.67}, {"measurement": "Fluorescence intensity ratio Li/M (liver/muscle)", "setting": "[3]; ex vivo organs, 96 h after 10 nmol i.v., AVG of 3 mice, SD 2.55", "result": 5.28}, {"measurement": "Fluorescence intensity ratio L/M (lung/muscle)", "setting": "[3]; ex vivo organs, 96 h after 10 nmol i.v., AVG of 3 mice, SD 2.67", "result": 5.01}, {"measurement": "Fluorescence intensity ratio C/M (colon/muscle)", "setting": "[3]; ex vivo organs, 96 h after 10 nmol i.v., AVG of 3 mice, SD 3.74", "result": 6.80}, {"measurement": "imaging window", "setting": "[3]; in vivo, 10 nmol tail vein, imaged periodically over 6 days", "result": "≥ 6", "unit": "days"}, {"measurement": "water solubility", "setting": "[4]", "result": "good water solubility"}, {"measurement": "water solubility", "setting": "[4]; listed as iRGD fluorescent tracer", "result": "highly soluble in water"}, {"measurement": "detection of metastatic lung nodules compared with ICG", "setting": "[5]", "result": "superior ability to detect more nodules"}]}
